The target of experiment [1] is Neurogenic locus notch homolog protein 1 (Mus musculus, UniProt Q01705). The experiment in a line: Inhibition of recombinant mouse N-terminal FLAG-tagged Notch1 (1704 to 2531 residues) expressed in human LS174T cells assessed as reduction in doxycycline-induced NICD expression after 12 hrs by Bright-Glo luciferase reporter gene assay. Format: cell-based. A digest of the protocol: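 LS174T cells stably carrying a luciferase reporter under 12× RBP-J sites (β-globin promoter), 2 × 10^4 per well. After 12 h, doxycycline 50 ng/mL for 12 h induced Notch1(1704–2531). Then dox-free medium with compound, 0.1% DMSO, 12 h at 37 °C. Read by Bright-Glo luminescence, n = 3, with parallel FMCA viability.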
Sequence of Neurogenic locus notch homolog protein 1 (Q01705 whole entry, the tested form may be a part): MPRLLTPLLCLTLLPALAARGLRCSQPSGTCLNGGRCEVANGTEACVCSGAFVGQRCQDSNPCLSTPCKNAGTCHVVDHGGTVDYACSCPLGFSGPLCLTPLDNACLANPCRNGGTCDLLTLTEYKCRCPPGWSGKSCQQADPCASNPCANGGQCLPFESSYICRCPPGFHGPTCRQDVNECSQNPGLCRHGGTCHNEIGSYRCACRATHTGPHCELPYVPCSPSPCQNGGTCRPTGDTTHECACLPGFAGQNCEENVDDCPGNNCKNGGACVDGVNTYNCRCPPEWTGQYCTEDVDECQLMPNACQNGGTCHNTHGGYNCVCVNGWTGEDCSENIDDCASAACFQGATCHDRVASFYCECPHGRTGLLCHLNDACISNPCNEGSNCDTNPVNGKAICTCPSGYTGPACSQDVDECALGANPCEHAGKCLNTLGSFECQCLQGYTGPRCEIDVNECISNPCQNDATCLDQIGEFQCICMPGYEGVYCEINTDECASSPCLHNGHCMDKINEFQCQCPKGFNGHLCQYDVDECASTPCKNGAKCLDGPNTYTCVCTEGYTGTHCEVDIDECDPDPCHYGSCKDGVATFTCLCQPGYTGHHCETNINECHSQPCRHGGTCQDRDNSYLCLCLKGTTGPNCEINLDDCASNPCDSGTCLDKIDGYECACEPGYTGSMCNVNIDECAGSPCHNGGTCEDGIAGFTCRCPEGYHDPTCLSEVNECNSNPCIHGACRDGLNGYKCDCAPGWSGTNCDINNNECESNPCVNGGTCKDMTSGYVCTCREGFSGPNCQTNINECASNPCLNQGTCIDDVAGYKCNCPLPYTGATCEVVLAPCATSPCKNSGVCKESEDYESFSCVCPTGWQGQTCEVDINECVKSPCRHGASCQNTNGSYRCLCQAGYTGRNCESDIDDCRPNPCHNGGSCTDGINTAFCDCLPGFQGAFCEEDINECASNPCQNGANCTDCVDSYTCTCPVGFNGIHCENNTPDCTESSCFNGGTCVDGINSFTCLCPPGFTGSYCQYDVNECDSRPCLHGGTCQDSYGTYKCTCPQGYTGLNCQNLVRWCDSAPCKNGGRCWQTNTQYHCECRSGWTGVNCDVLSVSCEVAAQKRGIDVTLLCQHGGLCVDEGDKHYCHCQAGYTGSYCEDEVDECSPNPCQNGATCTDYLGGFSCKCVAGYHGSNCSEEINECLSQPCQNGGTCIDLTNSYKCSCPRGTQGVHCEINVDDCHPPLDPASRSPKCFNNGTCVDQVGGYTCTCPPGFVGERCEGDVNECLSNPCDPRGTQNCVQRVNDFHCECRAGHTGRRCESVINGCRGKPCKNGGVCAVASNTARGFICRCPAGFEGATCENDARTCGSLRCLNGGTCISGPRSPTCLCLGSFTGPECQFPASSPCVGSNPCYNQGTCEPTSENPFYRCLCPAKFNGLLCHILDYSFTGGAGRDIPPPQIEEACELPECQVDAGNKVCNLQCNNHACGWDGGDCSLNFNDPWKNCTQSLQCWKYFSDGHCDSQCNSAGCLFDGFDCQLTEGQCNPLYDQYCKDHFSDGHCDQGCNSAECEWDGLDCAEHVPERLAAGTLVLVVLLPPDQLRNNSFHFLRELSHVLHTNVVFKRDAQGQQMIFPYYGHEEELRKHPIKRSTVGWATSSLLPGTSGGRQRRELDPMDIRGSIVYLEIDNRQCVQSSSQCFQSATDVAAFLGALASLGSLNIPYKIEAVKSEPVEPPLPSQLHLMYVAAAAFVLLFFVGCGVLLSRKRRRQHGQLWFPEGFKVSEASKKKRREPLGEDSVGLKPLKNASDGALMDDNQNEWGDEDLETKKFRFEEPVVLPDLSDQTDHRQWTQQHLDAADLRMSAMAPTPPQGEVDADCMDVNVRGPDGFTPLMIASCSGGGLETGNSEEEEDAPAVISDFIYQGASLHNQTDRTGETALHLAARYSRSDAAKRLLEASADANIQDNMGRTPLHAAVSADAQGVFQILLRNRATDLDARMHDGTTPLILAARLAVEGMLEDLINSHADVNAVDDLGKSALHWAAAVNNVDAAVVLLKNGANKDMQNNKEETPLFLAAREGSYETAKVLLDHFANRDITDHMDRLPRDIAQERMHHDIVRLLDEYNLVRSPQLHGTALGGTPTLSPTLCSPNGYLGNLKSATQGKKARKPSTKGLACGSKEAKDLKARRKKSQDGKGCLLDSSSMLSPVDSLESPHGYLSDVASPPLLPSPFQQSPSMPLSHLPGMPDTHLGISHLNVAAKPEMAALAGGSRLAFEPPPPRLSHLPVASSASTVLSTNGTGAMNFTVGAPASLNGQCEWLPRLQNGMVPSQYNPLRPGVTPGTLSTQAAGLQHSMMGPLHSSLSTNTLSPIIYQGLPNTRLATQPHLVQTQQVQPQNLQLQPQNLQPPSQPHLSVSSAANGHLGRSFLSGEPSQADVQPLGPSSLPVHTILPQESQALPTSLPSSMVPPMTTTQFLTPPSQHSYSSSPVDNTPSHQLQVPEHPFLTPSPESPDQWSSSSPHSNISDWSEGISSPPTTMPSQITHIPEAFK

The subject of experiment [2] is HPBALL. Kind of experiment: Effect on Notch1 mRNA expression in human HPBALL cells at 0.1 to 0.5 uM measured after 12 hrs. Format: functional, cell-based.
The target of experiment [3] is Neurogenic locus notch homolog protein 1 (Homo sapiens) (UniProt P46531). The experiment in a line: Inhibition of Notch1 in human HPBALL cells assessed as reduction in NICD expression at 0.5 uM after 12 hrs in presence of proteasome inhibitor MG132 by Western blot analysis. Format: cell-based. Summed up:
(§1)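 HPB-ALL cells at 1 × 10^6 per 6 cm dish, treated 12 h at 37 °C with compound plus proteasome inhibitor MG132 (18.5 μM). Lysates blotted on PVDF, probed for cleaved Notch1 (Val1744)/NICD with β-actin loading control, ECL detection.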
Background: In western blotting, separated proteins are transferred to a membrane and probed.

The subject of experiment [4] is HPBALL. Kind of experiment: Down regulation of Notch1 expression in human HPBALL cells at 0.5 uM after 12 hrs by Western blot analysis. Format: functional, cell-based.
For experiment [5], the target named is Neurogenic locus notch homolog protein 1 (Homo sapiens) (UniProt P46531). Kind of experiment: Inhibition of Notch1 in human HPBALL cells assessed as reduction in HES1 expression after 72 hrs by Western blot analysis. Format: cell-based. Summed up: (§2)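 HPB-ALL cells at 5 × 10^5 per 6 cm dish in RPMI-1640/10% FBS containing a range of compound concentrations, 72 h at 37 °C. Lysates run on SDS-PAGE and PVDF; probed with anti-HES1 or anti-cleaved Notch1 (Val1744) for NICD, β-actin control, ECL read-out.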
Sequence of Neurogenic locus notch homolog protein 1 (Homo sapiens) (P46531 whole entry): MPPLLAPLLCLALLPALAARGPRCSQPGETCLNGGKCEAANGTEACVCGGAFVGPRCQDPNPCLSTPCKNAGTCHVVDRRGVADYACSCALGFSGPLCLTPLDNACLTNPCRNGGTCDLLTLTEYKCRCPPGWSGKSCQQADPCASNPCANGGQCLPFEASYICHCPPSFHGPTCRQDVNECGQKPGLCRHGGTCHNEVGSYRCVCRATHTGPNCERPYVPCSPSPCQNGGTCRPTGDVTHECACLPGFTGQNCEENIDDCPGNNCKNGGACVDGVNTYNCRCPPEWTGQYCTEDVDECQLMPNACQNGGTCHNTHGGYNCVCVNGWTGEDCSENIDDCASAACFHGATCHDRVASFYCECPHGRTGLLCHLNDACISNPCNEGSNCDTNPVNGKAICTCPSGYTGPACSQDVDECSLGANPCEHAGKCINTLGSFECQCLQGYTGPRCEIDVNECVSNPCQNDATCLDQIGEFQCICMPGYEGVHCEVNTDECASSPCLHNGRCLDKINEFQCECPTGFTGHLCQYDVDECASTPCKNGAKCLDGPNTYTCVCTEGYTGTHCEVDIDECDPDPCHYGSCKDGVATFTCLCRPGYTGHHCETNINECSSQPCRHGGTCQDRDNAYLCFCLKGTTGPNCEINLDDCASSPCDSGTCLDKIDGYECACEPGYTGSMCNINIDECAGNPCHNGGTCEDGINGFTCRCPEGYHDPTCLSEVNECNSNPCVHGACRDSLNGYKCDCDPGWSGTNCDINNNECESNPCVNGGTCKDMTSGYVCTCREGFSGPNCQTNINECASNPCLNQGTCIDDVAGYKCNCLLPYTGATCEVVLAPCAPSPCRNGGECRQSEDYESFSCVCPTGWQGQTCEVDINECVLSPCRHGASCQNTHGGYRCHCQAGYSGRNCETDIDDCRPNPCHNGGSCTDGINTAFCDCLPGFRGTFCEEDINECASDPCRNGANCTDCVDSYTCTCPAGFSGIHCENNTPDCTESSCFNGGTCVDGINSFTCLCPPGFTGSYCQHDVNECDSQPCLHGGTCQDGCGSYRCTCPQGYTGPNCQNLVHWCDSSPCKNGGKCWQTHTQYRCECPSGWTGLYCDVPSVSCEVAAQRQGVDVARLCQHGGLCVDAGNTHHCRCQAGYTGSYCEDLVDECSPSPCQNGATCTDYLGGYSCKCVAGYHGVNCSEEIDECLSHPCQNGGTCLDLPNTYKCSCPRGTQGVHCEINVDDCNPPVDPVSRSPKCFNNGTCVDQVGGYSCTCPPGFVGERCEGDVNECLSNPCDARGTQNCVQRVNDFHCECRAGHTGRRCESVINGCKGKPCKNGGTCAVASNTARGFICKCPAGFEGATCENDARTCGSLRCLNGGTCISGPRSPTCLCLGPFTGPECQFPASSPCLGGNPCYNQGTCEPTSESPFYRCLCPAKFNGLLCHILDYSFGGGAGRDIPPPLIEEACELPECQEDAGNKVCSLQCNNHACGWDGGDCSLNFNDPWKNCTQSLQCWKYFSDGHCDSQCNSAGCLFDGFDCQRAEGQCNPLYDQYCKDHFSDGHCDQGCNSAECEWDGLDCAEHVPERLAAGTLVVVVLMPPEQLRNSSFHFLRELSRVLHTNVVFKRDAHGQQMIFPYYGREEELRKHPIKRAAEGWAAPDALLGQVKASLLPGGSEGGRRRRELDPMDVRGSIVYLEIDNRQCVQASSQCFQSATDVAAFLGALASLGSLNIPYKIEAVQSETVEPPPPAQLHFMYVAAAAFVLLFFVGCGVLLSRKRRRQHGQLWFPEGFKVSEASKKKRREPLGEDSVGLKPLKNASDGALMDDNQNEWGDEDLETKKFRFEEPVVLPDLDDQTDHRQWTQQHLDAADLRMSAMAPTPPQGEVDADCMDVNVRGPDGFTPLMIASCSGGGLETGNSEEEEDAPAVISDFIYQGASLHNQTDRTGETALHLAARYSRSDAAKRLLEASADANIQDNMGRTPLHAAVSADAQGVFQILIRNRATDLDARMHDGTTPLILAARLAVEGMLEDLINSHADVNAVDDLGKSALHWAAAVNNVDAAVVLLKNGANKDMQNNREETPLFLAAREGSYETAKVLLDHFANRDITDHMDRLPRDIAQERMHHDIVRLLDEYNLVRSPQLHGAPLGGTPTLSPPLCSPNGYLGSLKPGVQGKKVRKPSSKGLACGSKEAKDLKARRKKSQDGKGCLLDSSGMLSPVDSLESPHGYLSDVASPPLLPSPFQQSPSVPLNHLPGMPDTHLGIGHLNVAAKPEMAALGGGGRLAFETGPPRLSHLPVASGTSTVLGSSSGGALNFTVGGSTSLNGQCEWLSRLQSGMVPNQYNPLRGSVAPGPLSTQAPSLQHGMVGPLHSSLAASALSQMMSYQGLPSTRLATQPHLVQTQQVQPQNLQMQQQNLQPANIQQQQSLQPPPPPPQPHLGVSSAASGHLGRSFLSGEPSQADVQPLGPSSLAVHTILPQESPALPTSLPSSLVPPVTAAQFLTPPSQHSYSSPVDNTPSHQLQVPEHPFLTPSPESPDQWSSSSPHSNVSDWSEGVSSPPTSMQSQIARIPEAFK

Experiment [6] has the same target. The experiment in a line: Inhibition of Notch1 in human HPBALL cells assessed as reduction in NICD expression at 0.5 uM after 12 hrs by Western blot analysis. Format: cell-based.
Experiment [7] has the same target. Kind of experiment: Inhibition of Notch1 in human HPBALL cells assessed as reduction in NICD expression after 72 hrs by Western blot analysis. Format: cell-based. A digest of the protocol:
as §2

For a further experiment, the system named is HEK293. Kind of experiment: Cytotoxicity against HEK293 cells after 72 hrs by fluorescence assay. Format: cell-based. The settings on record: Homo sapiens, HEK293, 72 h. Summed up:
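HEK293 cells at 1 × 10^4 per well in DMEM with 10% FBS and penicillin/streptomycin. Pre-incubated 24 h at 37 °C, then medium replaced with fresh medium holding a range of compound concentrations. Exposed 72 h; medium removed and proliferation read by fluorometric microculture cytotoxicity assay (FMCA).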

Experiment [8] deals with HPBALL. The experiment in a line: Cytotoxicity against human HPBALL cells after 72 hrs by alamar blue dye based fluorescence assay. Format: functional, cell-based. Summed up: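 HPB-ALL T-ALL cells at 1 × 10^4 per well in RPMI-1640 with 10% FBS and penicillin/streptomycin. Compound added at seeding over a concentration range; 72 h at 37 °C. AlamarBlue then added for 4 h and fluorescence read to give viability.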
In general terms: The colour change of resazurin is a common sign of viable cells or microbes.

For experiment [9], the system named is HPBALL. The experiment in a line: Down regulation of Notch1 expression in human HPBALL cells at 0.5 uM after 12 hrs in presence of proteasome inhibitor MG132 by Western blot analysis. Format: functional, cell-based. Summed up:
as §1

Experiment [10] has as its target Neurogenic locus notch homolog protein 1 (Mus musculus) (UniProt Q01705). The experiment in a line: Inhibition of doxycycline-induced recombinant mouse N-terminal FLAG-tagged Notch1 (1704 to 2531 residues) activation expressed in human LS174T cells assessed as reduction in Hes1 level at 0.05 to 0.3 uM after 12 hrs by Western blot analysis. Format: cell-based. Summed up: (§3)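 LS174T Notch assay cells at 1 × 10^6 per 6 cm dish, 12 h at 37 °C, then doxycycline 50 ng/mL for 12 h to induce FLAG-Notch1(1704–2531). Switched to fresh medium with compound for 12 h. Lysates probed by western blot with anti-FLAG, anti-cleaved Notch1 (Val1744), anti-HES1 or anti-HES5, β-actin control.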

The target is the same in experiment [11]. The experiment in a line: Inhibition of doxycycline-induced recombinant mouse N-terminal FLAG-tagged Notch1 (1704 to 2531 residues) activation expressed in human LS174T cells assessed as reduction in Hes5 level at 0.05 to 0.3 uM after 12 hrs by Western blot analysis. Format: cell-based. A digest of the protocol:
as §3

The next experiment has as its system LS174T. Kind of experiment: Inhibition of doxycycline-induced Notch1 (1704 to 2531 residues) expression in human LS174T cells after 12 hrs by Western blot analysis. Format: functional, cell-based. A digest of the protocol:
as §3

Experiment [12] deals with Neurogenic locus notch homolog protein 1 (Mus musculus) (UniProt Q01705). Kind of experiment: Inhibition of doxycycline-induced recombinant mouse N-terminal FLAG-tagged Notch1 (1704 to 2531 residues) activation expressed in human LS174T cells assessed as reduction in NCID expression after 12 hrs by Western blot analysis. Format: cell-based. Summed up:
as §3

Experiment [13] has the same target. Kind of experiment: Inhibition of doxycycline-induced recombinant mouse N-terminal FLAG-tagged Notch1 (1704 to 2531 residues) activation expressed in human LS174T cells assessed as reduction in NCID expression at 0.5 uM after 12 hrs in presence of proteasome inhibitor MG132 by Western blot analysis. Format: cell-based.

Each structure is given as a SMILES string. The source made the active and inactive calls. The calls are words filed in the database; no cut-off is given here.

Sequence of Neurogenic locus notch homolog protein 1 (Mus musculus) (Q01705 whole entry, the tested form may be a part): as the sequence (Q01705 whole entry, the tested form may be a part) above

For orientation: IC50 means the concentration at which inhibition is half-maximal. As for `CO[C@@H]1C[C@H](O[C@H]2CC[C@@]3(C)[C@H](CC[C@@H]4[C@@H]3CC[C@]3(C)[C@@H](C5=CC(=O)OC5)[C@@H](OC(C)=O)C[C@]43O)C2)O[C@H](C)[C@@H]1O`, in experiment [1] (read-out: IC50), the IC50 came out at 2.7 µM.

Consider `CO[C@@H]1C[C@H](O[C@H]2CC[C@@]3(C)[C@H](CC[C@@H]4[C@@H]3CC[C@]3(C)[C@@H](C5=CC(=O)OC5)CC[C@]43O)C2)O[C@H](C)[C@@H]1O`, for which the IC50 in [1] (read-out: IC50) came to 4.2 µM.

Take `CO[C@@H]1C[C@H](O[C@H]2CC[C@@]3(C)[C@H](CC[C@]4(O)[C@@H]3CC[C@]3(C)[C@@H](C5=CC(=O)OC5)CC[C@@]34O)C2)O[C@H](C)[C@@H]1O`: in [1] (ls174t), the IC50 result was “Not Active”.

With `CO[C@H]1C[C@H](O[C@H]2CC[C@@]3(C)[C@H](CC[C@@H]4[C@@H]3CC[C@]3(C)[C@@H](C5=CC(=O)OC5)CC[C@]43O)C2)O[C@@H](O)[C@@H]1O`, the 50% inhibitory concentration (IC50) in experiment [1] (read-out: IC50) was 2.7 µM.

For `CO[C@@H]1C[C@H](O[C@H]2CC[C@@]3(C)[C@H](CC[C@@H]4[C@@H]3CC[C@]3(C)C(C5=CC(=O)OC5)=CC[C@]43O)C2)O[C@H](C)[C@@H]1O`, in experiment [1] (ls174t), the half-inhibitory concentration (IC50) result was “Not Active”.

For `CO[C@H]1C[C@H](O[C@H]2CC[C@@]3(C)[C@H](CC[C@@H]4[C@@H]3CC[C@]3(C)[C@@H](C5=CC(=O)OC5)[C@@H](O)C[C@]43O)C2)O[C@@H](C)[C@@H]1O`, in experiment [1] (read-out: IC50), the concentration for half-maximal inhibition (IC50) was determined as 2.5 µM.

On to `C[C@]12CC[C@H](O)C[C@H]1CC[C@@H]1[C@@H]2CC[C@]2(C)[C@@H](C3=CC(=O)OC3)CC[C@]12O` [DIGITOXIGENIN], for which the half-inhibitory concentration (IC50) result in experiment [1] (ls174t) was “Not Active”.

Turning to `CO[C@H]1C[C@H](O[C@H]2CC[C@@]3(C)[C@H](CC[C@@H]4[C@@H]3CC[C@]3(C)[C@@H](C5=CC(=O)OC5)[C@@H](OC(C)=O)C[C@]43O)C2)O[C@@H](C)[C@@H]1O` [OLEANDRIN], the results for the IC50 (in experiment [1] (read-out: IC50); in the experiment on HEK293; with HPBALL [8]) were 0.12 µM, 0.028 µM and 0.014 µM, respectively. Moreover, in the experiment with HPBALL [2], the result was inactive. The inhibition result in experiment [3] and in experiment [13] was “inactive” each time. Moreover, the outcome in the experiment with HPBALL [4] and in the experiment with HPBALL [9] was Active. Besides, the inhibition entry (in experiment [5]; in experiment [7]; with LS174T; in experiment [12]) was “Dose-dependent effect” throughout. For the same molecule, the inhibition entry in experiment [6], in [10] and in experiment [11] was “Active” each time.

For the origin of these results see ChEMBL document CHEMBL4251745, “The Notch Inhibitors Isolated from Nerium indicum” (J Nat Prod, 2018).
